Data published in ChEMBL document CHEMBL1955785, “SAR and biological evaluation of 3-azabicyclo[3.1.0]hexane derivatives as μ opioid ligands” (Bioorg Med Chem Lett, 2012).

Columns and labels:
[1] = Displacement of [3H]DAMGO from mu opioid receptor in dog brain after 90 mins by scintillation counting; set-up: species or system Canis lupus familiaris
[2] = Displacement of [3H]U-69,593 from kappa opioid receptor in dog brain after 90 mins by scintillation counting; set-up: species or system Canis lupus familiaris
[3] = Displacement of [3H]DPDPE from delta opioid receptor in dog brain after 90 mins by scintillation counting; set-up: species or system Canis lupus familiaris
[4] = target: Mu-type opioid receptor (Cavia porcellus) (UniProt P97266); assay: Antagonist activity at mu opioid receptor in guinea pig longitudinal muscle myenteric plexus assessed as inhibition of DAMGO-induced twitch tension at 1 uM after 10 mins; type: functional
Chain of Mu-type opioid receptor (Cavia porcellus) (P97266 whole entry): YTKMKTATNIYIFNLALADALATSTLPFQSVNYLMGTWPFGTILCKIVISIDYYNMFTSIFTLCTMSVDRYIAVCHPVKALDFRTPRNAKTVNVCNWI
Method in brief: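 Isolated guinea-pig myenteric plexus-longitudinal muscle was stimulated electrically at 0.1 Hz with a 1 ms pulse width at supramaximal voltage, then washed and rested for 20 min. Kappa antagonist nor-binaltorphimine (1 µM, 10 min) and captopril (1 µM) were added. Test compound was added once twitches plateaued, and 10 min later a cumulative DAMGO dose response was built (3 min contact, 1 min recording per concentration).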

[5] = target: T1, Mu-type opioid receptor (Homo sapiens, UniProt P35372); assay: Displacement of [3H]DAMGO from human mu opioid receptor
T1 sequence (P35372 whole entry): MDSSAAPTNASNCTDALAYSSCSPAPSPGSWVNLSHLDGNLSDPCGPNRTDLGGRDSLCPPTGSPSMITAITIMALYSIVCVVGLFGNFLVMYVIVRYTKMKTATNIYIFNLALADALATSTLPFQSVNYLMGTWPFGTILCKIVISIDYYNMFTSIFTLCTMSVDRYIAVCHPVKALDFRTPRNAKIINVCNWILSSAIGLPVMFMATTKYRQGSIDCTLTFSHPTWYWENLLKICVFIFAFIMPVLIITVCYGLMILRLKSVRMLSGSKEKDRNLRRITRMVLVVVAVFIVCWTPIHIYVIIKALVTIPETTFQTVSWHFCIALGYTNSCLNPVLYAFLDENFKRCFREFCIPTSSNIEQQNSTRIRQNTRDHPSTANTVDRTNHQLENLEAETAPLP
Method in brief: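 Human μ receptor filter-binding assay using [3H]DAMGO as the radioligand; Ki derived from displacement.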

[6] = target: T1, Mu-type opioid receptor; assay: Antagonist activity at human mu opioid receptor by GTP-gamma S binding assay

Ki [5] [nM]	SMILES	Ki [1] [nM]	Ki [2] [nM]	Ki [3] [nM]	inhibition [4] [%]	Ki [6] [nM]
	CCCCCCN1C[C@@H]2[C@H](C1)[C@@]2(C)c1cccc(NS(=O)(=O)C(C)C)c1	14	791	1580	18	
6.6	CC[C@]1(c2cccc(NS(C)(=O)=O)c2)[C@@H]2CN(CC(O)Cc3ccccc3)C[C@@H]21 (stereo not given in full)	2.6	70	595		2.5
	CCCCCCN1C[C@@H]2[C@H](C1)[C@]2(c1cccc(NS(C)(=O)=O)c1)C(C)C	3	48	308	32	
	CCCCCCN1C[C@@H]2[C@H](C1)[C@@]2(C)c1cccc(NS(=O)(=O)c2cccnc2)c1	71	1530	> 10000		
	CCCCCCN1C[C@@H]2[C@H](C1)[C@@]2(C)c1cccc(NS(=O)(=O)CCC)c1	104	1330	> 10000		
	CCCCCCN1C[C@@H]2[C@H](C1)[C@@]2(C)c1cccc(NS(=O)(=O)CCOC)c1	10	172	464	> 10	
0.1	CC[C@]1(c2cccc(NS(C)(=O)=O)c2)[C@@H]2CN(CC3Cc4ccccc4C3O)C[C@@H]21 (stereo not given in full)	0.07	4.5	19		0.08
	C[C@]1(c2cccc(NS(C)(=O)=O)c2)[C@@H]2CN(CCCc3ccccc3)C[C@@H]21	4.1	94	183	< 10	3.5
	CC[C@]1(c2cccc(NS(C)(=O)=O)c2)[C@@H]2CN(CCCc3ccccc3)C[C@@H]21	1.5	67	79	< 10	
	CCCCCCN1C[C@@H]2[C@H](C1)[C@@]2(CC)c1cccc(NS(C)(=O)=O)c1	50	1340	> 10000		
	CCCCCCN1C[C@@H]2[C@H](C1)[C@@]2(C)c1cccc(NS(C)(=O)=O)c1	14	270	869	< 10	
	CCCCCCN1C[C@@H]2[C@H](C1)[C@@]2(CCC)c1cccc(NS(C)(=O)=O)c1	10	328	66	< 10	
	CC[C@]1(c2cccc(NS(C)(=O)=O)c2)[C@@H]2CN(CC3Cc4ccccc4C3)C[C@@H]21	0.2	22	29		
	CCS(=O)(=O)Nc1cccc([C@@]2(C)[C@@H]3CN(CCCc4ccccc4)C[C@@H]32)c1	37	219	2900		

SMILES	Ki [5] [nM]	Ki [1] [nM]	Ki [2] [nM]	Ki [3] [nM]	inhibition [4] [%]	Ki [6] [nM]
C[C@]1(c2cccc(NS(C)(=O)=O)c2)[C@@H]2CN(CC3Cc4ccccc4C3)C[C@@H]21	0.81	0.55	51	384	< 10	0.3
